Data on 1 compound can be found in ChEMBL document CHEMBL2429803, “Animal toxicity of hairpin pyrrole-imidazole polyamides varies with the turn unit” (J Med Chem, 2013).

For data set [1], the system named is Mus musculus. The data set can be described thus: Acute toxicity in C57BL/6J mouse assessed as lesions in GI tract at 1 to 10 mg/kg, sc after 9 days. Further details: dose 1-10 mg/kg, route subcutaneous. Type of data set: organism-based, Gastrointestinal tract. The conditions noted are these: in vivo, 216 h. In outline:
(§1)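 Male C57BL/6J mice, 8 weeks old, received a single sc dose (1, 3 or 10 mg/kg in 25% DMSO/saline, n = 4 per group) and were sacrificed after 9 days. Two representative animals per group were fixed in 10% formalin. Cecum, duodenum, heart, ileum, kidney, liver, lung, pancreas, spleen and stomach were examined blind by a veterinary pathologist and lesions graded mild, moderate or severe.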

Data set [2] has as its system Mus musculus. The data set can be described thus: Acute toxicity in C57BL/6J mouse assessed as lesions in heart at 1 to 10 mg/kg, sc after 9 days. Type of data set: organism-based. Also on record: dose 1-10 mg/kg, route subcutaneous. The conditions noted are these: in vivo, 216 h. The method, boiled down:
as §1

Data set [3] concerns Mus musculus. The data set can be described thus: Acute toxicity in C57BL/6J mouse assessed as lesions in stomach at 1 to 10 mg/kg, sc after 9 days. The conditions noted are these: in vivo, 216 h. Further details: dose 1-10 mg/kg, route subcutaneous. Type of data set: organism-based. In outline:
as §1

Data set [4] has as its system Mus musculus. The data set can be described thus: Toxicity in C57BL/6J mouse assessed as epithelial necrosis and apoptosis in kidney at 1 mg/kg, sc administered every 3 days for a cycle of 3 injections measured 2 days post last injection. Type of data set: organism-based. Further details: dose 1 mg/kg, route subcutaneous. The conditions noted are these: in vivo, 48 h. The method, boiled down:
(§2)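 Male C57BL/6J mice, 8 weeks old, given 1 mg/kg sc every 3 days for three injections and sacrificed 2 days after the last one. Two mice per group fixed in 10% formalin. A veterinary pathologist, blinded, examined cecum, duodenum, heart, ileum, kidney, liver, lung, pancreas, spleen and stomach. Lesions graded mild, moderate or severe.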

The nature of data set [5]: Metabolic stability in human liver microsomes after 1 hr by LC/MS/MS analysis. Type of data set: ADME, Microsome. The conditions noted are these: read-out: Stability. The method, boiled down: (§3)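 Compound incubated at 37 °C for 60 min with 1 mg/mL human or mouse liver microsomes in 100 mM KH2PO4, 3 mM MgCl2, pH 7.4, with 2 mM NADPH or without it. Stopped with ice-cold methanol, then precipitate removed. Analyzed by LC/MS/MS as % remaining versus time zero. Duplicates.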
(Liver microsomes are vesicles of endoplasmic reticulum, rich in cytochrome P450 enzymes.)

The test system of data set [6] is Mus musculus. The data set can be described thus: Toxicity in C57BL/6J mouse assessed as weight loss at 1 mg/kg, sc administered every 3 days for a cycle of 3 injections. Also on record: dose 1 mg/kg, route subcutaneous. The conditions noted are these: in vivo, 72 h. In kind it is organism-based. The method, boiled down:
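8-week-old male C57BL/6J mice, acclimated 3 days, groups of three, dosed sc in 25% DMSO/saline vehicle once every 3 days, sacrificed 2 days after the last injection. Body weight recorded on injection days and at end point; humane end point set at visible duress or >15% loss of original body weight.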

Data set [7] has as its system Mus musculus. The data set can be described thus: Toxicity in C57BL/6J mouse assessed as mild tubular attenuation in kidney at 1 mg/kg, sc administered every 3 days for a cycle of 3 injections measured 2 days post last injection. In kind it is organism-based. Further details: dose 1 mg/kg, route subcutaneous. The conditions noted are these: in vivo, 48 h. The method, boiled down:
as §2

The nature of data set [8]: Metabolic stability in human liver microsomes after 1 hr by LC/MS/MS analysis in presence of NADPH. The conditions noted are these: read-out: Stability. Type of data set: ADME, Microsome. In outline: as §3
The subject of data set [9] is Mus musculus. The experiment in a line: Acute toxicity in C57BL/6J mouse assessed as lesions in lungs at 1 to 10 mg/kg, sc after 9 days. In kind it is organism-based. Further details: dose 1-10 mg/kg, route subcutaneous. The conditions noted are these: in vivo, 216 h. The method, boiled down:
as §1

For data set [10], the system named is Mus musculus. The experiment in a line: Acute toxicity in C57BL/6J mouse assessed as milder tubular regeneration at 10 mg/kg, sc after 9 days. In kind it is organism-based. Further details: dose 10 mg/kg, route subcutaneous. The conditions noted are these: in vivo, 216 h. In outline: as §1
Data set [11] has as its system Mus musculus. The data set can be described thus: Toxicity in C57BL/6J mouse assessed as mild multifocal hepatocellular necrosis and apoptosis in liver at 1 mg/kg, sc administered every 3 days for a cycle of 3 injections measured 2 days post last injection. In kind it is organism-based. Further details: dose 1 mg/kg, route subcutaneous. The conditions noted are these: in vivo, 48 h. The method, boiled down:
as §2

For data set [12], the system named is Mus musculus. The experiment in a line: Acute toxicity in C57BL/6J mouse assessed as weight loss at 10 mg/kg, sc after 9 days. Type of data set: organism-based. Further details: dose 10 mg/kg, route subcutaneous. The conditions noted are these: in vivo, 216 h. In outline: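 Male C57BL/6J mice, 8 weeks old, were acclimated 3 days and then given a single sc injection of 1, 3 or 10 mg/kg in 25% DMSO/saline vehicle (up to 200 μL), n = 4 per group. Weight, behaviour and appearance were monitored daily for 9 days before sacrifice. The humane end point was visible duress or weight loss over 15% of the original.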

The subject of data set [13] is Mus musculus. The data set can be described thus: Acute toxicity in C57BL/6J mouse assessed as diffuse hepatocellular necrosis and apoptosis at 3 to 10 mg/kg, sc after 9 days. In kind it is organism-based. Further details: dose 3-10 mg/kg, route subcutaneous. The conditions noted are these: in vivo, 216 h. In outline: as §1
Data set [14] has as its system Mus musculus. The experiment in a line: Toxicity in C57BL/6J mouse assessed as weight loss at 10 mg/kg, sc. Type of data set: organism-based. Also on record: dose 10 mg/kg, route subcutaneous. The conditions noted are these: in vivo. In outline: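 Single sc injection in 25% DMSO/saline to 8-week-old male C57BL/6J mice acclimated 3 days; groups of four receiving 1, 3 or 10 mg/kg. Weight monitored daily for 9 days, then sacrifice; euthanasia on visible duress or weight loss beyond 15% of original body weight.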

The subject of data set [15] is Mus musculus. The data set can be described thus: Acute toxicity in C57BL/6J mouse at 10 mg/kg, sc after 9 days. Type of data set: organism-based. Further details: dose 10 mg/kg, route subcutaneous. The conditions noted are these: in vivo, 216 h. The method, boiled down: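 Single sc injection in male 8-week-old C57BL/6J mice (1, 3 or 10 mg/kg in 25% DMSO/saline; n = 4 per group), followed for 9 days with daily weighing, then sacrifice. Toxicity was assessed by blinded histopathology of two mice per group and by blinded serum ALT, AST, total bilirubin, BUN and creatinine from retroorbital blood of all mice.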

In data set [16] the test system is Mus musculus. The data set can be described thus: Acute toxicity in C57BL/6J mouse assessed as hepatocellular necrosis and apoptosis at 3 mg/kg, sc after 9 days. In kind it is organism-based. The conditions noted are these: in vivo, 216 h. Also on record: dose 3 mg/kg, route subcutaneous. In outline: as §1
A short description of data set [17]: Metabolic stability in mouse liver microsomes after 1 hr by LC/MS/MS analysis. In kind it is ADME, Microsome. The conditions noted are these: read-out: Stability. In outline:
as §3

In data set [18] the test system is Mus musculus. The data set can be described thus: Acute toxicity in C57BL/6J mouse assessed as karyomegaly at 10 mg/kg, sc after 9 days. In kind it is organism-based. Also on record: dose 10 mg/kg, route subcutaneous. The conditions noted are these: in vivo, 216 h. In outline: as §1
Data set [19] relates to Mus musculus. The data set can be described thus: Toxicity in C57BL/6J mouse assessed as karyomegaly in kidney at 1 mg/kg, sc administered every 3 days for a cycle of 3 injections measured 2 days post last injection. Type of data set: organism-based. Also on record: dose 1 mg/kg, route subcutaneous. The conditions noted are these: in vivo, 48 h. The method, boiled down:
as §2

Data set [20] deals with Mus musculus. The data set can be described thus: Acute toxicity in C57BL/6J mouse assessed as lesions in pancreas at 1 to 10 mg/kg, sc after 9 days. Type of data set: organism-based. Further details: dose 1-10 mg/kg, route subcutaneous. The conditions noted are these: in vivo, 216 h. In outline: as §1
The nature of data set [21]: Metabolic stability in mouse liver microsomes after 1 hr by LC/MS/MS analysis in presence of NADPH. Type of data set: ADME, Microsome. The conditions noted are these: read-out: Stability. The method, boiled down: as §3
Data set [22] deals with Mus musculus. The data set can be described thus: Toxicity in C57BL/6J mouse assessed as morbidity at 1 mg/kg, sc administered every 3 days for a cycle of 3 injections. Type of data set: organism-based. Also on record: dose 1 mg/kg, route subcutaneous. The conditions noted are these: in vivo, 72 h. In outline: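 Male C57BL/6J mice, 3 per group, given 1 mg/kg sc every 3 days. Weight recorded on injection days. Watched for signs of duress. Humane end point was visible duress or weight loss over 15% of starting body weight.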

`CN(CCCNC(=O)c1cccc(C(=O)O)c1)CCCNC(=O)c1cc(NC(=O)c2cc(NC(=O)c3cc(NC(=O)c4nc(NC(=O)[C@H](N)CCNC(=O)c5cc(NC(=O)c6cc(NC(=O)c7cc(NC(=O)c8nccn8C)cn7C)cn6C)cn5C)cn4C)cn3C)cn2C)cn1C`: the Activity entry with Mus musculus [1] is listed as “Non-toxic”; in the data set on Mus musculus [2] it was “Non-toxic”; in the data set with Mus musculus [3], “Non-toxic”; in the data set on Mus musculus [4], “Toxic”; in the data set with Mus musculus [6], “Non-toxic”; in the data set on Mus musculus [7] it was “Toxic”. Also, the Activity result is recorded as “Non-toxic” with Mus musculus [9]; “Toxic” in the data set with Mus musculus [10]; “Toxic” with Mus musculus [11]; “Toxic” in the data set with Mus musculus [12]; “Toxic” in the data set on Mus musculus [13]; greater than 15% with Mus musculus [14]. The Activity result with Mus musculus [15] is reported as “Non-toxic”; in the data set with Mus musculus [16] it was “Toxic”; with Mus musculus [18], “Toxic”; in the data set with Mus musculus [19] it was “Toxic”; in the data set on Mus musculus [20], “Non-toxic”; in the data set with Mus musculus [22], “Non-toxic”. The remaining at 1 h in [5], in data set [8], in [17] and in data set [21] was greater than 90% each time.
